Among the data in ChEMBL document CHEMBL4828755, “A sulfonyl fluoride derivative inhibits EGFRL858R/T790M/C797S by covalent modification of the catalytic lysine” (Eur J Med Chem, 2021) are inhibition, IC50 and Activity values, retold here.

In experiment [1] the test system is Epidermal growth factor receptor (Homo sapiens), P00533 [UNDEFINED MUTATION]. As to the kind of experiment: Inhibition of EGFR del19/T790M/C797S triple mutant (unknown origin) using fluoresceine-labelled poly-GT peptide as substrate up to 10 uM preincubated with enzyme for 3 hrs followed by substrate and ATP addition by TR-FRET assay. The conditions noted are these: dose microM <=10, time 3.0 hrs. A general note: Time-resolved FRET reads energy transfer from a long-lived donor to a nearby acceptor.

Experiment [2] has as its target Mitogen-activated protein kinase 3 (Homo sapiens) (UniProt P27361). In words: Inhibition of GST-tagged human full length recombinant ERK1 expressed in Escherichia coli at 100 to 1000 nM by Z'-LYTE assay. To be noted: dose 100-1000 nM.
For experiment [3], the target named is Fibroblast growth factor receptor 4 (Homo sapiens) (UniProt P22455). As to the kind of experiment: Inhibition of His-tagged human recombinant FGFR4 ([…] residues) expressed in baculovirus expression system at 100 to 1000 nM by Z'-LYTE assay. To be noted: dose 100-1000 nM. In short, it runs like this: (§1)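 Z'-LYTE FRET kinase panel; phosphorylation of a reference peptide measured with ATP at each enzyme's Km. Compounds tested in 1% DMSO at 0.1 and/or 1 μM. Values are means of two independent experiments with standard deviations.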
Fibroblast growth factor receptor 4 (Homo sapiens), sequence (P22455 22-802 limits assumed): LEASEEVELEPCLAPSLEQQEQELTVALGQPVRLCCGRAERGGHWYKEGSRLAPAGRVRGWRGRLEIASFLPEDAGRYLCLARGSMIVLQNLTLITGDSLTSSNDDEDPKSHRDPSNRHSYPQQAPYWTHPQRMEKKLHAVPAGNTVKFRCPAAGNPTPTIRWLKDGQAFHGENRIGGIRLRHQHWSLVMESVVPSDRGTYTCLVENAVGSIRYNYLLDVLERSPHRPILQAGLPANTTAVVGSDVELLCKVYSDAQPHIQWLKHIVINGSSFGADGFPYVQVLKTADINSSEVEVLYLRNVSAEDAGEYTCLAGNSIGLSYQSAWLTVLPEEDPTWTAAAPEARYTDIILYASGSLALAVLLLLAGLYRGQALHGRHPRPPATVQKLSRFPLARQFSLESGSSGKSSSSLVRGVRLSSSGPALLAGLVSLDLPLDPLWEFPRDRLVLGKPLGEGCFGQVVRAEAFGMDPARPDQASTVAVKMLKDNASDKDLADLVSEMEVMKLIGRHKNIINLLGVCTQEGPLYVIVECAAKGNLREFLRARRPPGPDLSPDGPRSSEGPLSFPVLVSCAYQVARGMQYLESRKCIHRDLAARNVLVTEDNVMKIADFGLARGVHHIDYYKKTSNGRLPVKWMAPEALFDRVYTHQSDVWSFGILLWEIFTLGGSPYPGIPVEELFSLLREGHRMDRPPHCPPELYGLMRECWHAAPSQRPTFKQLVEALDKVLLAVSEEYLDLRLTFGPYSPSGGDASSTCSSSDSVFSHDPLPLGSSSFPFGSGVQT

Experiment [4] addresses Tyrosine-protein kinase JAK1 (Homo sapiens) (UniProt P23458). As to the kind of experiment: Inhibition of GST-tagged human recombinant JAK1 (866 to 1154 residues) expressed in baculovirus expression system at 100 to 1000 nM by Z'-LYTE assay. To be noted: dose 100-1000 nM.
Experiment [5] has as its target Mitogen-activated protein kinase 14 (Homo sapiens) (UniProt Q16539). In words: Inhibition of GST-tagged human full length recombinant p38 alpha expressed in Escherichia coli at 100 to 1000 nM by Z'-LYTE assay. The conditions noted are these: dose 100-1000 nM.
Experiment [6] concerns the target Platelet-derived growth factor receptor alpha (Homo sapiens) (UniProt P16234). In words: Inhibition of GST-tagged human recombinant PDGFR alpha (550 to 1089 residues) expressed in baculovirus expression system at 100 to 1000 nM by Z'-LYTE assay. The conditions noted are these: dose 100-1000 nM.
The target in experiment [7] is Epidermal growth factor receptor (Homo sapiens, UniProt P00533, C797S/L858R/T790M). In words: Inhibition of EGFR L858R/T790M/C797S triple mutant (unknown origin) using […] preincubated with enzyme and ATP at Km for 3 hrs followed by substrate addition and measured after 1 hr by TR-FRET assay.
Experiment [8] addresses Epidermal growth factor receptor (Homo sapiens, UniProt P00533). The experiment is classed as ADME.
The target of experiment [9] is RAC-beta serine/threonine-protein kinase (Homo sapiens) (UniProt P31751). As to the kind of experiment: Inhibition of His-tagged full length human recombinant AKT2 expressed in baculovirus expression system at 1 uM by Z'-LYTE assay. The method in brief: as §1
The target in experiment [10] is Cyclin-dependent kinase 2 (Homo sapiens) (UniProt P24941). As to the kind of experiment: Inhibition of human recombinant CDK2 at 1 uM by Z'-LYTE assay. The method in brief: as §1
Experiment [11] has as its target Tyrosine-protein kinase Blk (Homo sapiens) (UniProt P51451). In words: Inhibition of His-tagged human full length recombinant BLK expressed in baculovirus expression system at 1 uM by Z'-LYTE assay. The method in brief:
as §1

In experiment [12] the target is Tyrosine-protein kinase Lck (Homo sapiens) (UniProt P06239). As to the kind of experiment: Inhibition of human recombinant LCK at 1 uM by Z'-LYTE assay. The method in brief: as §1
Experiment [13] has as its target Proto-oncogene tyrosine-protein kinase Src (Homo sapiens) (UniProt P12931). As to the kind of experiment: Inhibition of C-terminal His-tagged human recombinant SRC expressed in baculovirus expression system at 1 uM by Z'-LYTE assay. In short, it runs like this:
as §1

Experiment [14] addresses Fibroblast growth factor receptor 4 (Homo sapiens) (UniProt P22455). As to the kind of experiment: Inhibition of His-tagged human recombinant FGFR4 ([…] residues) expressed in baculovirus expression system at 1 uM by Z'-LYTE assay. In short, it runs like this:
as §1

Experiment [15] concerns the target Tyrosine-protein kinase JAK1 (Homo sapiens) (UniProt P23458). As to the kind of experiment: Inhibition of GST-tagged human recombinant JAK1 (866 to 1154 residues) expressed in baculovirus expression system at 1 uM by Z'-LYTE assay. The method in brief: as §1
For experiment [16], the target named is Mitogen-activated protein kinase 14 (Homo sapiens) (UniProt Q16539). As to the kind of experiment: Inhibition of GST-tagged human full length recombinant p38 alpha expressed in Escherichia coli at 1 uM by Z'-LYTE assay. The method in brief: as §1
Mitogen-activated protein kinase 14 (Homo sapiens), sequence (Q16539 whole entry, the tested form may be a part): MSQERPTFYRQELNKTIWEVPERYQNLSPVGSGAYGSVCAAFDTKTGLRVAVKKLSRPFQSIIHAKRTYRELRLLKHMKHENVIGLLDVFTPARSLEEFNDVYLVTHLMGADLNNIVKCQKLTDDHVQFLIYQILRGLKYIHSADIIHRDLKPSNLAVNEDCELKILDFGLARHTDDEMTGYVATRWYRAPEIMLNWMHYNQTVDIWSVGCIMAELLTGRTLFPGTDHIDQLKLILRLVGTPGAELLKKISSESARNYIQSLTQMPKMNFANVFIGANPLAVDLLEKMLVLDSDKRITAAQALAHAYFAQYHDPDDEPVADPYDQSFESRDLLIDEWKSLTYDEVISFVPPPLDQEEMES
The target of experiment [17] is Platelet-derived growth factor receptor alpha (Homo sapiens) (UniProt P16234). In words: Inhibition of GST-tagged human recombinant PDGFR alpha (550 to 1089 residues) expressed in baculovirus expression system at 1 uM by Z'-LYTE assay. The method in brief:
as §1

The target of experiment [18] is Rho-associated protein kinase 1 (Homo sapiens) (UniProt Q13464). In words: Inhibition of GST-tagged human recombinant ROCK1 (1 to 535 residues) expressed in baculovirus expression system at 1 uM by Z'-LYTE assay. The method in brief:
as §1

Experiment [19] addresses Vascular endothelial growth factor receptor 2 (Homo sapiens) (UniProt P35968). As to the kind of experiment: Inhibition of His-tagged human recombinant VEGFR2 (789 to 1356 residues) expressed in baculovirus expression system at 1 uM by Z'-LYTE assay. In short, it runs like this: as §1
The subject of experiment [20] is Epidermal growth factor receptor (Homo sapiens), P00533 [L858R,T790M,C797S]. As to the kind of experiment: Covalent binding affinity to recombinant EGFR L858R/T790M/C797S triple mutant (unknown origin) assessed as Lys745 sulfonylation in tryptic digested peptide IPVAIK745ELR at enzyme:compound molar concentration ratio of 1:5 incubated for 1 hr and measured following tryptic digestion by LC-HRMS analysis. In short, it runs like this:
(§2)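 Recombinant triple-mutant EGFR co-incubated with inhibitor at 1:5 molar ratio for 1 h in Kinase Buffer A (50 mM HEPES pH 7.5, 10 mM MgCl2, 1 mM EGTA, 0.01% Brij-35); DMSO vehicle control. Reduced with DTT (15 min, 60°C), alkylated with iodoacetamide, trypsin-digested overnight at 37°C (1:10 trypsin:protein), C18 cleanup, analysed by LC-HRMS in ESI positive mode.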

Experiment [21] shares this test system. In words: Covalent binding affinity to recombinant EGFR L858R/T790M/C797S triple mutant (unknown origin) assessed as Lys745 sulfonylation in tryptic digested peptide IPVAIK745ELR at enzyme:compound molar concentration ratio of 1:5 incubated for 1 hr and measured following tryptic digestion by isotopic profiling analysis. The method in brief: as §2

Each structure is given as a SMILES string. Calls of active or inactive are those of the source. No cut-off for these calls is given here.

Tyrosine-protein kinase JAK1 (Homo sapiens), sequence (P23458 whole entry, the tested form may be a part): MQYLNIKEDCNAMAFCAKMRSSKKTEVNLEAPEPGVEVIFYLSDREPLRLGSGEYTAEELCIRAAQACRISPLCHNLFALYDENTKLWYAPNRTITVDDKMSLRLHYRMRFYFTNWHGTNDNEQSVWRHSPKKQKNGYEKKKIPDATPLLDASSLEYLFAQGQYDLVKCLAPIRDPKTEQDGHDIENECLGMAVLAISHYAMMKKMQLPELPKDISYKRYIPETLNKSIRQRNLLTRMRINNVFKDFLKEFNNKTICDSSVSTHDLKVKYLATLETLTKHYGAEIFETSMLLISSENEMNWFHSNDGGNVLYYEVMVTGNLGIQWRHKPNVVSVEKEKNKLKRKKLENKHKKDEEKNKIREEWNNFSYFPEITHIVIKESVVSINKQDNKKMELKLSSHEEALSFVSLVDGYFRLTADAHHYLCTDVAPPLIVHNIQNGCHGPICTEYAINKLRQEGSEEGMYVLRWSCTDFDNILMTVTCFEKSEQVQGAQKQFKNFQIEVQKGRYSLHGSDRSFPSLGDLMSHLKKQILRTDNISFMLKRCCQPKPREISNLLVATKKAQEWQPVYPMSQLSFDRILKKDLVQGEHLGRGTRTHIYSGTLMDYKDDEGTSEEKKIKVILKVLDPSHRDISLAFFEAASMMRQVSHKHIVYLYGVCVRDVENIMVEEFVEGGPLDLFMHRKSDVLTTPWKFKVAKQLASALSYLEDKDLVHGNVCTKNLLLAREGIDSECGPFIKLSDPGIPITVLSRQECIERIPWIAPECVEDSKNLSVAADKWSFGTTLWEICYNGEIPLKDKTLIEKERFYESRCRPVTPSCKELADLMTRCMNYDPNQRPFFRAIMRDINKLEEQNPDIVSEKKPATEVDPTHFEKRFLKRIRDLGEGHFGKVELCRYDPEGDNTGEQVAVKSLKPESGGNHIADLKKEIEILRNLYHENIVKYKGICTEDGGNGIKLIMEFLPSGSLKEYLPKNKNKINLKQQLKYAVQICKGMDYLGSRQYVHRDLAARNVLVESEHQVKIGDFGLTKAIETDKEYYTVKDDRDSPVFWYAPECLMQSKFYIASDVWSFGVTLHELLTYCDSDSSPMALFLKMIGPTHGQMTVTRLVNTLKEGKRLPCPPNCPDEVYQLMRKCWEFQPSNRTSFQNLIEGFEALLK
Platelet-derived growth factor receptor alpha (Homo sapiens), sequence (P16234 whole entry, the tested form may be a part): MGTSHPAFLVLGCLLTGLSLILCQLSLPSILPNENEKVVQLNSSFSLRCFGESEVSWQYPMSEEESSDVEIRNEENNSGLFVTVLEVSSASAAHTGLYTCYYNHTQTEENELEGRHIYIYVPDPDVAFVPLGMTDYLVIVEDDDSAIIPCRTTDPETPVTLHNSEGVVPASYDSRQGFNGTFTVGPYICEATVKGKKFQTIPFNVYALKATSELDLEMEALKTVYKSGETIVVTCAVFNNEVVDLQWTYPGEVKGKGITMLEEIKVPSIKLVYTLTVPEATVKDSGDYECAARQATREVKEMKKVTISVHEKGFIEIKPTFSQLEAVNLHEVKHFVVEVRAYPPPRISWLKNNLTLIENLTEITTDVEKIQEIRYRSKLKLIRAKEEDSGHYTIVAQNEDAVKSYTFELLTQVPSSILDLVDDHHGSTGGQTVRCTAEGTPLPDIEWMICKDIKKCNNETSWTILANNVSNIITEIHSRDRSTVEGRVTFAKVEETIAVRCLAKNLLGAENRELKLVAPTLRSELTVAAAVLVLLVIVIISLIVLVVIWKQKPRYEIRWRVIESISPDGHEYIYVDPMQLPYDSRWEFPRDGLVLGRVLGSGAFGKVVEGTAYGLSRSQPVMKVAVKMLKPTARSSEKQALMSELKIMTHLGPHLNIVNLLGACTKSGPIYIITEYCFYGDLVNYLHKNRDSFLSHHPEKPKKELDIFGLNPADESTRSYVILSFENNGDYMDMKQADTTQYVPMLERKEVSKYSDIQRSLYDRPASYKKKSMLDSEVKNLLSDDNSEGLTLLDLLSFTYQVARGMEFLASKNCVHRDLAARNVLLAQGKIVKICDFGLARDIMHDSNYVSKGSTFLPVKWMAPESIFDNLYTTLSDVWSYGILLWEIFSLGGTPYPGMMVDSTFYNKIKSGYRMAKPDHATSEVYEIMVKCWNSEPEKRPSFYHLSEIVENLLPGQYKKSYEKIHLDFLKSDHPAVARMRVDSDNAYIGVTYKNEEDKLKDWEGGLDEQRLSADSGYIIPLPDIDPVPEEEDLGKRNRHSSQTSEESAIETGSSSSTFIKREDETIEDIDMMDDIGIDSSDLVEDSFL
Rho-associated protein kinase 1 (Homo sapiens), sequence (Q13464 2-1354 limits assumed): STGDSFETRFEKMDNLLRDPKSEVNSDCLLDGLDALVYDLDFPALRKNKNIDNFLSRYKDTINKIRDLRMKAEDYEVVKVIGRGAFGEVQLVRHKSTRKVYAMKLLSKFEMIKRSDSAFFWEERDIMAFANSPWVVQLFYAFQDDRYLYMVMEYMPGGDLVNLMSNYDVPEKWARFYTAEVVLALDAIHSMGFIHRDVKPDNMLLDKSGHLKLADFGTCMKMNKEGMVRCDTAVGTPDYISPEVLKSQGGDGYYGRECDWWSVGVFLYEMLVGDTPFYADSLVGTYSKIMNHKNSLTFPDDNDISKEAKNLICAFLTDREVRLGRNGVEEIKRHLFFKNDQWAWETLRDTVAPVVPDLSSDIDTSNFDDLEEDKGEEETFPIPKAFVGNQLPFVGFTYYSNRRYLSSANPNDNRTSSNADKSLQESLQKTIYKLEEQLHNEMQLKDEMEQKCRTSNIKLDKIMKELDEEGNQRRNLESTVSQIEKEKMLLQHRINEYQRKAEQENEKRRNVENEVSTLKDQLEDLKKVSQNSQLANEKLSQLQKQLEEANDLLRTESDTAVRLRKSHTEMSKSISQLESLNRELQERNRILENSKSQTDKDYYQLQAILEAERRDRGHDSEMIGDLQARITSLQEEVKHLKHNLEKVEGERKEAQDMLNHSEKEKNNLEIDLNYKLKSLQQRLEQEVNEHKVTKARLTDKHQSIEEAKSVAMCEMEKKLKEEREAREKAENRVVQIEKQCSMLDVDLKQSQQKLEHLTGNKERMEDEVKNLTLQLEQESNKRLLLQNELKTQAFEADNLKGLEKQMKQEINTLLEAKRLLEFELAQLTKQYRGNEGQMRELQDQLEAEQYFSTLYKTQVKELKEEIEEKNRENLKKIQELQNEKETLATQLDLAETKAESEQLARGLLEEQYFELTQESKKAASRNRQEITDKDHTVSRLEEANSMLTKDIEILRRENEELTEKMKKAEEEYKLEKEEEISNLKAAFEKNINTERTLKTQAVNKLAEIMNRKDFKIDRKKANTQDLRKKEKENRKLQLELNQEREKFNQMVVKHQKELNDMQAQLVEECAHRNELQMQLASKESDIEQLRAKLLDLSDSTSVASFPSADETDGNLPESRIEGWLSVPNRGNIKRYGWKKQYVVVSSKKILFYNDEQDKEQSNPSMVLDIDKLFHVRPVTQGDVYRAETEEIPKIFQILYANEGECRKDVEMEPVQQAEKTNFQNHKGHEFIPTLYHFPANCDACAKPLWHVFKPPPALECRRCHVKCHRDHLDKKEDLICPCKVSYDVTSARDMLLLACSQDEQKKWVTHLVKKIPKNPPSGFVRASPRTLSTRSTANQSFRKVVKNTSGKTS

For `C#CCNC(=O)c1cc(Nc2cc(C3CC3)[nH]n2)nc(N2CCN(Cc3ccc(S(=O)(=O)F)cc3)CC2)n1`, the inhibition entry in experiment [1], in experiment [2], in experiment [3], in experiment [4], in [5] and in [6] was “inactive” each time.
Take `COc1cc(N2CCN(C(C)=O)CC2)ccc1Nc1ncc(Cl)c(Nc2ccc(NCc3ccc(S(=O)(=O)F)cc3)cc2)n1`: the values for the IC50 in experiment [7] and in experiment [8] were 2.8 nM and 30 nM, respectively. For the same compound, the inhibition (in general, how much of the control response was suppressed) was 90% in [9]; 100% in experiment [10]; 100% in experiment [11]; 100% in [12]; 100% in [13]; less than 25% in experiment [14]. Moreover, the inhibition in experiment [16], in experiment [17], in experiment [18] and in experiment [19] was less than 25% throughout. Moreover, the inhibition result in [15] was “Active”. For the same compound, the result in experiment [20] and in [21] was Active.
